In ChEMBL document CHEMBL1145945, “Synthesis and biological evaluation of iodinated and fluorinated 9-(2-hydroxypropyl) and 9-(2-hydroxyethoxy)methyl purine nucleoside analogues” (J Med Chem, 2003):

Columns and labels:
HBL = assay: Inhibitory concentration required to inhibit melanoma (HBL) cells by 50%; format: functional, cell-based; conditions: Homo sapiens
How it was run: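 Monolayer culture in D-MEM or RPMI 1640 plus 10% FBS, 37 °C, 5% CO2. MTT assay at 570 nm, expressed as % growth. IC50 graphically fitted by hand; four parallel samples, three experiments.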

L1210 = assay: Inhibitory concentration required to inhibit murine leukemia (L1210) cell line by 50%; format: functional, cell-based; conditions: Mus musculus
FM3A = assay: Inhibitory concentration required to inhibit mammary carcinoma (FM3A) cell line by 50%; format: functional, cell-based; conditions: Mus musculus
MOLT-4 = assay: Inhibitory concentration required to inhibit human T-lymphocyte (Molt4/C8) cell line by 50%; format: functional, cell-based
HT-29 = assay: Inhibitory concentration required to inhibit human colon carcinoma (HT-29) cells by 50%; format: functional, cell-based
How it was run: (§1)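 Monolayer cells in D-MEM or RPMI 1640 with 10% FBS, 37 °C, 5% CO2, seeded at 3 × 10⁴/mL. MTT read-out at 570 nm as % growth. IC50 by manual graphical fitting; mean ± SD, four parallel samples, three experiments.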

[1] = Inhibitory concentration required to inhibit pancreatic carcinoma (MiaPaCa2) cells by 50%; format: functional, Homo sapiens; how it was run: as §1
HeLa = assay: Inhibitory concentration required to inhibit cervical carcinoma (HeLa) cells by 50%; format: functional, cell-based; conditions: Homo sapiens; how it was run: as §1
WI-38 = assay: Inhibitory concentration required to inhibit diploid fibroblasts (WI38) by 50%; format: functional, cell-based; conditions: Homo sapiens
How it was run: (§2)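 Cells grown as monolayers in D-MEM or RPMI 1640 with 10% FBS at 37 °C, 5% CO2, plated at 5 × 10⁴/mL. Viable cells by MTT absorbance at 570 nm. IC50 from manual graphical fit; mean ± SD of four parallel samples in three experiments.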

CCRF-CEM = assay: Inhibitory concentration required to inhibit human T-lymphocyte (CEM) cell line by 50%; format: functional, cell-based
HEp-2 = assay: Inhibitory concentration required to inhibit laryngeal carcinoma (Hep2) cells by 50%; format: functional, cell-based; conditions: Homo sapiens; how it was run: as §1
SW-620 = assay: Inhibitory concentration required to inhibit human colon carcinoma (SW620) cells by 50%; format: functional, cell-based; how it was run: as §2
FM3A (Mus musculus) = assay: Inhibitory concentration required to inhibit mammary carcinoma (FM3A) cell line by 50%

SMILES | IC50 (HBL) [µM] | IC50 (L1210) [µM] | IC50 (FM3A) [µM] | IC50 (MOLT-4) [µM] | IC50 (HT-29) [µM] | IC50 [1] [µM] | IC50 (HeLa) [µM] | IC50 (CCRF-CEM) [µM] | IC50 (HEp-2) [µM] | IC50 (SW-620) [µM] | IC50 (FM3A (Mus musculus)) [µM] | IC50 (WI-38) [µM]
CC(O)Cn1cnc2c(Cl)nc(I)nc21 (stereo not given) | > 500 | > 500 | 479 | > 500 | > 500 | > 500 | > 500 | > 500 | > 500 | > 500 | – | > 500
OCCOCn1cnc2c(S)nc(F)nc21 | > 500 | 170 | 155 | 164 | > 500 | > 500 | > 500 | 117 | > 500 | > 500 | – | > 500
CC(=O)OC(C)Cn1cnc2c(S)nc(F)nc21 (stereo not given) | > 500 | 226 | 368 | > 500 | > 500 | > 500 | > 500 | > 500 | 200 | > 500 | – | > 500
CC(=O)OC(C)Cn1cnc2c(N)nc(I)nc21 (stereo not given) | > 500 | 421 | 462 | 436 | > 500 | > 500 | > 500 | 381 | > 500 | > 500 | – | > 500
CC(O)Cn1cnc2c(N)nc(I)nc21 (stereo not given) | > 500 | 490 | 452 | > 500 | > 500 | > 500 | > 500 | 465 | > 500 | > 500 | – | > 500
Nc1nc(I)nc2c1ncn2COCCO | > 500 | > 500 | > 500 | > 500 | > 500 | > 500 | > 500 | > 500 | > 500 | > 500 | – | > 500
CC(=O)OC(C)Cn1cnc2c(Cl)nc(N)nc21 (stereo not given) | > 500 | > 500 | > 500 | > 500 | > 500 | > 500 | > 500 | > 500 | > 500 | > 500 | – | > 500
CC(=O)OC(C)Cn1cnc2c(S)nc(N)nc21 (stereo not given) | 630 | 128 | 366 | 370 | > 500 | 25 | 89 | 381 | 10 | 0.16 | – | 0.4
COc1nc(I)nc2c1ncn2COCCO | > 500 | > 500 | > 500 | > 500 | > 500 | > 500 | > 500 | > 500 | > 500 | > 500 | – | > 500
CC(=O)OCCOCn1cnc2c(S)nc(F)nc21 | > 500 | 40 | 136 | 35 | > 500 | > 500 | > 500 | 37 | > 500 | > 500 | – | > 500
CC(O)Cn1cnc2c(S)nc(F)nc21 (stereo not given) | > 500 | > 500 | > 500 | > 500 | > 500 | > 500 | > 500 | > 500 | > 500 | > 500 | – | > 500

These reach a lower IC50 (HBL). Values come first.

IC50 (HBL) [µM] | IC50 (L1210) [µM] | IC50 (FM3A) [µM] | IC50 (MOLT-4) [µM] | IC50 (HT-29) [µM] | IC50 [1] [µM] | IC50 (HeLa) [µM] | IC50 (CCRF-CEM) [µM] | IC50 (HEp-2) [µM] | IC50 (SW-620) [µM] | IC50 (FM3A (Mus musculus)) [µM] | SMILES | IC50 (WI-38) [µM]
5.25 | 13 | 47 | 12.3 | 6.42 | 14.5 | 5.13 | 15.9 | 6.31 | 3.55 | – | CC(=O)OC(C)Cn1cnc2c(Cl)nc(I)nc21 (stereo not given) | 14.1
15.8 | 3.2 | 2 | 8.9 | > 500 | > 500 | 5 | 7.5 | 4.9 | 4.2 | – | CC(=O)OCCOCn1cnc2c(S)nc(N)nc21 | > 500
25 | > 500 | – | > 500 | > 500 | > 500 | 63 | > 500 | – | > 500 | > 500 | CC(O)Cn1cnc2c(F)nc(N)nc21 (stereo not given) | > 500
44.7 | 37 | 93 | 41 | 75.9 | 93.3 | 50 | 44 | 10 | 8.9 | – | CC(=O)OC(C)Cn1cnc2c(Cl)nc(F)nc21 (stereo not given) | 100
19.9 | 8.6 | 34 | 9.4 | > 500 | > 500 | 398 | 11 | 56.2 | 15.8 | – | CC(=O)OCCOCn1cnc2c(Cl)nc(I)nc21 | 63.1
